Activity calls are given as the source filed them. No cut-off for these calls is given here.
Columns and labels:
[1] = Cysteamine reactivity assessed as aromatic signals at 1 mM measured after 30 mins by LC-MS/MS analysis; type: physicochemical; conditions: 0.5 h, 1000 µM
[2] = Metabolic stability in liver microsomes (unknown origin) assessed as half life at 10 uM by UPLC analysis; type: ADME, Microsome
[3] = biological target: Indoleamine 2,3-dioxygenase 1 (Homo sapiens) (UniProt P14902); test: Inhibition of human IDO1 assessed as reduction in kynurenine production at 100 uM using tryptophan as substrate by enzymatic assay
Sequence of Indoleamine 2,3-dioxygenase 1 (Homo sapiens) (P14902 whole entry, looked up): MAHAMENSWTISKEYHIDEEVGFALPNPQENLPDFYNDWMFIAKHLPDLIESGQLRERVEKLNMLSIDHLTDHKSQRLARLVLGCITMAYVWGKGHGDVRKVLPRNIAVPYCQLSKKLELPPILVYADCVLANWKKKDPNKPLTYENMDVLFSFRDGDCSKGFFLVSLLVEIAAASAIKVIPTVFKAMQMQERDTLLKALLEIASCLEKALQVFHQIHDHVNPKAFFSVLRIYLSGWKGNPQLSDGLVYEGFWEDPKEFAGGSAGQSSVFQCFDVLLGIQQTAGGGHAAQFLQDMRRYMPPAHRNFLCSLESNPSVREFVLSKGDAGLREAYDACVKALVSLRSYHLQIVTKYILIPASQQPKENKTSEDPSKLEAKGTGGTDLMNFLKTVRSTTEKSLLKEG

[4] = biological target: Indoleamine 2,3-dioxygenase 1 (Homo sapiens) (UniProt P14902); test: Inhibition of human IDO1 assessed as reduction in kynurenine production at 100 uM using tryptophan as substrate by cellular assay
[5] = Cysteamine reactivity assessed as aromatic signals at 1 mM measured after 30 mins by 1H NMR spectroscopy; type: physicochemical; conditions: 0.5 h, 1000 µM
[6] = Cytotoxicity against mouse P815B cells incubated for 2 to 4 hrs by MTS assay; type: cell-based, P815; conditions: time 2-4 hrs, read-out: LD50 (the source's name)
How it was run: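 1 × 10⁵ cells per well in DMEM; MTS with PMS, diluted in PBS, added to the wells; incubated 2–4 h at 37 °C; absorbance read at 490 nm.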

[7] = biological target: Tryptophan 2,3-dioxygenase (Homo sapiens, UniProt P48775); test: Inhibition of human TDO2 expressed in HEK293E cells assessed as reduction in N-formylkynurenine formation using tryptophan as substrate measured after 24 hrs by HPLCC based UV spectrometry; type: cell-based, HEK2936E
Sequence of Tryptophan 2,3-dioxygenase (P48775 whole entry): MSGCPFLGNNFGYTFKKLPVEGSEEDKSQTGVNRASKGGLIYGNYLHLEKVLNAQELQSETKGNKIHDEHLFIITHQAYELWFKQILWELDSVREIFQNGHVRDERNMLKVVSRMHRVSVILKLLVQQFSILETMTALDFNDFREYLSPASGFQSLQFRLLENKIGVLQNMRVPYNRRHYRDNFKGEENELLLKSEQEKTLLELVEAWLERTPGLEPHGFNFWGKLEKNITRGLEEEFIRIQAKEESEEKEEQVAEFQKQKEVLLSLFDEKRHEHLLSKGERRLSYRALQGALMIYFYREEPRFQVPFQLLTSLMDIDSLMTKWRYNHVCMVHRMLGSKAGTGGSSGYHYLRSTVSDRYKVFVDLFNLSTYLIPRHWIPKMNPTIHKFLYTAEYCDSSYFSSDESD

[8] = Toxicity in mouse P815 cells assessed as cell cycle distribution at > 100 uM measured after 6 to 12 hrs by propidium iodide DNA staining based flow cytometry; conditions: time 6-12 hrs

In the case of `Fc1ccc2c(/C=C/c3nnn[nH]3)c[nH]c2c1`, the Drug metabolism [1] is reported as “Metabolite_Detected”, the half-life at 10 µM [2] is reported as > 1440 min and the inhibition [3] is reported as “inactive”. For the same compound, the inhibition [4] was “inactive”, the Drug metabolism [5] was “Metabolite_Detected” and the CC50 [6] was > 100 µM.
With `c1ccc2c(-c3ccc4ccncc4c3)c[nH]c2c1` the CC50 [6] was > 20 µM.
For `Fc1ccc2c(/C=C/c3cccnc3)c[nH]c2c1`, the inhibition [3] was “inactive”, the inhibition [4] was “inactive” and the CC50 [6] was > 80 µM.
`O=S(=O)(c1ccc(-c2c[nH]c3cc(F)ccc23)cn1)N1CCNCC1` showed an IC50 [7] of 3.2 µM.
In the case of `c1ccc2c(-c3ccc4n[nH]nc4c3)c[nH]c2c1`, the Drug metabolism [1] is reported as “Metabolite_Notdetected”, the Activity [8] is reported as “Non-Toxic” and the Drug metabolism [5] is reported as “Metabolite_Notdetected”. The CC50 [6] was > 100 µM.
With `O=C1NCC2C=CC(c3c[nH]c4ccccc34)=CC2N1` (stereo not given) the CC50 [6] was > 30 µM.
In the case of `c1ccc2c(-c3ccc4cnccc4c3)c[nH]c2c1`, the CC50 [6] is reported as > 30 µM.
`FC(F)(F)Cn1nnc2ccc(-c3c[nH]c4ccccc34)cc21` showed a half-life at 10 µM [2] of 45 min.
For `c1ccc2c(-c3ccc4cncnc4c3)c[nH]c2c1`, the CC50 [6] was > 100 µM.
For `c1ccc2c(-c3ccc4ncncc4c3)c[nH]c2c1`, the CC50 [6] was > 100 µM.
